Measurements as given in ChEMBL document CHEMBL1821581, “Synthesis, antiproliferative activities and in vitro biological evaluation of novel benzofuransulfonamide derivatives” (Bioorg Med Chem Lett, 2011).

How the values were obtained:
HepG2 = test: Antiproliferative activity against human HepG2 cells after 48 hrs by MTT assay; type: functional, cell-based; conditions: HepG2, 48 h
In short: (§1)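 Cells seeded at 2000/well, cultured 24 h, then exposed to compounds 48 h. MTT (10 mg/mL stock, 10 µL/well) added for 2.5 h at 37 °C; supernatant removed, DMSO added 15–20 min, absorbance read at 570 nm. IC50 reported as mean of three independent experiments.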

NCI-H460 [1] = test: Antiproliferative activity against human NCI-H460 cells after 48 hrs by MTT assay; type: functional, cell-based; conditions: NCI-H460, 48 h; in short: as §1
PC-3 = test: Antiproliferative activity against human PC3 cells after 48 hrs by MTT assay; type: functional, cell-based; conditions: PC-3, 48 h; in short: as §1
HeLa = test: Antiproliferative activity against human HeLa cells after 48 hrs by MTT assay; type: functional, cell-based; in short: as §1
NCI-H460 [2] = test: Induction of apoptosis in human NCI-H460 cells at 10 uM after 48 hrs using annexin V-FITC and propidium iodine staining by flow cytometric analysis (reference value: 3.82%); type: functional
NCI-H460 [3] = test: Induction of apoptosis in human NCI-H460 cells at 2.5 uM after 48 hrs using annexin V-FITC and propidium iodine staining by flow cytometric analysis (reference value: 3.82%); type: functional

| Compound | IC50 (HepG2) [µM] | IC50 (NCI-H460 [1]) [µM] | IC50 (PC-3) [µM] | IC50 (HeLa) [µM] | Activity (NCI-H460 [2]) [%] | Activity (NCI-H460 [3]) [%] |
| --- | --- | --- | --- | --- | --- | --- |
| Cc1c(C(=O)c2ccccc2)oc2ccc(NC(=O)c3ccc(F)cc3)cc12 | 31.2 | 15.6 | 13.5 | 18.8 |  |  |
| Cc1c(C(=O)c2ccccc2)oc2ccc(NS(=O)(=O)c3ccc(F)cc3)cc12 | 24.1 | 34.8 | 38.2 | 10.6 |  |  |
| CC(=O)Nc1ccc2oc(C(=O)c3ccccc3)c(C)c2c1 | > 40 | > 40 | > 40 | > 40 |  |  |
| CCOC(=O)c1oc2ccc(NS(=O)(=O)c3ccc(F)cc3)cc2c1C | 5.68 | 8.89 | 15.9 | 12.2 |  |  |
| Cc1c(C(=O)c2ccccc2)oc2ccc(S(=O)(=O)Nc3ccc(F)cc3)cc12 | 32.2 | 22.6 | 22.1 | 15.4 |  |  |
| CCOC(=O)c1oc2ccc(S(=O)(=O)Nc3ccc(F)cc3)cc2c1C | 7.53 | 4.13 | 8.56 | 9.37 | 41.09 | 33.88 |
